Laboratory results as given in ChEMBL document CHEMBL1134793, “Investigation of the selectivity of oxymorphone- and naltrexone-derived ligands via site-directed mutagenesis of opioid receptors: exploring the "address" recognition locus” (J Med Chem, 2001).

Key:
Format in all cases: cell-based, HEK293
[1] = target: Delta-type opioid receptor (Mus musculus, UniProt P32300); experiment: Displacement of [3H]- diprenorphine from delta receptor expressed in HEK 293 cells
In short: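 HEK-293 cells transiently transfected with wild-type or mutant receptor cDNA by calcium phosphate were harvested 60-72 h later and suspended in 25 mM HEPES, pH 7.4. […] Nonspecific binding was defined with 1 μM NTI. Bound ligand was filtered on PEI-soaked GF/B and counted.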

[2] = target: Delta-type opioid receptor (Mus musculus, UniProt P32300, W284E); experiment: Displacement of [3H]- diprenorphine from delta-W284E-receptor expressed in HEK 293 cells
In short: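 HEK-293 cells transiently transfected with wild-type or mutant receptor cDNA by calcium phosphate were harvested 60-72 h later and suspended in 25 mM HEPES, pH 7.4. Nonspecific binding was defined with 1 μM NTI. Bound ligand was filtered on PEI-soaked GF/B and counted.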

[3] = target: Kappa-type opioid receptor (Rattus norvegicus, UniProt P34975, E297A); experiment: Displacement of [3H]diprenorphine from k-E297A-receptor expressed in HEK 293 cells
[4] = target: Kappa-type opioid receptor (Rattus norvegicus, UniProt P34975); experiment: Displacement of [3H]diprenorphine from opioid receptor kappa 1 expressed in HEK 293 cells
[5] = target: Kappa-type opioid receptor (Rattus norvegicus, UniProt P34975, Y312A); experiment: Displacement of [3H]diprenorphine from k-Y312A-receptor expressed in HEK 293 cells
[6] = target: Mu-type opioid receptor (Rattus norvegicus, UniProt P33535, K303E); experiment: Displacement of [3H]- diprenorphine from mu-K303E-receptor expressed in HEK 293 cells
[7] = target: Mu-type opioid receptor (Rattus norvegicus, UniProt P33535, W318A); experiment: Displacement of [3H]- diprenorphine from mu-W318A-receptor expressed in HEK 293 cells
[8] = target: Mu-type opioid receptor (Rattus norvegicus, UniProt P33535); experiment: Displacement of [3H]- diprenorphine from mu-receptor expressed in HEK 293 cells
Mu-type opioid receptor (Rattus norvegicus, UniProt P33535), sequence (P33535 whole entry): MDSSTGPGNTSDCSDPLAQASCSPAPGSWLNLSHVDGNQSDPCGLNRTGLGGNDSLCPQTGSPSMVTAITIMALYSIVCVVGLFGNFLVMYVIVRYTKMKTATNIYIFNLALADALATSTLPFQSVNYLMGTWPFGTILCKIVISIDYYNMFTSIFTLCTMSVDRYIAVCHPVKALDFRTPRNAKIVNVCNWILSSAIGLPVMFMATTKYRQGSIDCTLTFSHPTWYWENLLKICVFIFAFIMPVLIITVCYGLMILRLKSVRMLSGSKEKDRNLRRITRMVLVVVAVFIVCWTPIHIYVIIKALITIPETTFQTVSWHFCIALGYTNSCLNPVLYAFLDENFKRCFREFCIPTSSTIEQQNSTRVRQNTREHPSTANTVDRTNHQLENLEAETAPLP

Delta-type opioid receptor (Mus musculus, UniProt P32300), sequence (P32300 whole entry): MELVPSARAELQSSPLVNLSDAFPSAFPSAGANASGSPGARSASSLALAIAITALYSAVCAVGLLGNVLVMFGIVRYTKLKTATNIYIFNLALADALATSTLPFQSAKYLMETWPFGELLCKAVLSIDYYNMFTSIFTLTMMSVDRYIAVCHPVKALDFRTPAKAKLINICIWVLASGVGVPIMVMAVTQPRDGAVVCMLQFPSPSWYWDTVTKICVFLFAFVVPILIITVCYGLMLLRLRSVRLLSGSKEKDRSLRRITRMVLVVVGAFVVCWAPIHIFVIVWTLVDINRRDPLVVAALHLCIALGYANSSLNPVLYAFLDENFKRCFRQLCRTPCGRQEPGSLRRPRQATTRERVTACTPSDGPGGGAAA
Kappa-type opioid receptor (Rattus norvegicus, UniProt P34975), sequence (P34975 whole entry): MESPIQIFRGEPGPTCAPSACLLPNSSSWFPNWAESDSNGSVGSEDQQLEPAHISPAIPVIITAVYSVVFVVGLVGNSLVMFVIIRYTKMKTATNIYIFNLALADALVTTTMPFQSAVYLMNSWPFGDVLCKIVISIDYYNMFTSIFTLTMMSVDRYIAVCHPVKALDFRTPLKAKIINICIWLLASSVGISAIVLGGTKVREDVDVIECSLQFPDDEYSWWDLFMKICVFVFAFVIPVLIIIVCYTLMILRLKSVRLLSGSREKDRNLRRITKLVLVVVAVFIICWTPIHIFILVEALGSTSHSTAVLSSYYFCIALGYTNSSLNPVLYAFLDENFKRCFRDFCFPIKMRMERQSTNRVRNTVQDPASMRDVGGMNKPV
Delta-type opioid receptor (Mus musculus, UniProt P32300, W284E), sequence (P32300 whole entry W284E): as the sequence (P32300 whole entry) above, with W284E counted along it
Kappa-type opioid receptor (Rattus norvegicus, UniProt P34975, E297A), sequence (P34975 whole entry E297A): as the sequence (P34975 whole entry) above, with E297A counted along it
Kappa-type opioid receptor (Rattus norvegicus, UniProt P34975, Y312A), sequence (P34975 whole entry Y312A): as the sequence (P34975 whole entry) above, with Y312A counted along it
Mu-type opioid receptor (Rattus norvegicus, UniProt P33535, K303E), sequence (P33535 whole entry K303E): as the sequence (P33535 whole entry) above, with K303E counted along it
Mu-type opioid receptor (Rattus norvegicus, UniProt P33535, W318A), sequence (P33535 whole entry W318A): as the sequence (P33535 whole entry) above, with W318A counted along it

| SMILES | Ki [1] | Ki [2] | Ki [3] | Ki [4] | Ki [5] | Ki [6] | Ki [7] | Ki [8] |
| --- | --- | --- | --- | --- | --- | --- | --- | --- |
| Oc1ccc2c3c1O[C@H]1c4[nH]c5ccccc5c4C[C@@]4(O)[C@@H](C2)N(CC2CC2)CC[C@]314 [NALTRINDOLE] | 0.19 nM | 1.82 nM | 42 nM | 25.5 nM | 1.23 nM |  |  |  |
| N=C(N)Nc1ccc2[nH]c3c(c2c1)C[C@@]1(O)[C@H]2Cc4ccc(O)c5c4[C@@]1(CCN2CC1CC1)[C@H]3O5 [GUANIDINONALTRINDOLE] | 46.2 nM | 1.1 nM | 3.9 nM |  | 0.03 nM | 0.09 nM | 0.5 nM |  |
| Oc1ccc2c3c1O[C@H]1c4[nH]c5c(c4C[C@@]4(O)[C@@H](C2)N(CC2CC2)CC[C@]314)C[C@@]1(O)[C@H]2Cc3ccc(O)c4c3[C@@]1(CCN2CC1CC1)[C@H]5O4 [NORBINALTORPHIMINE] |  |  |  | 0.07 nM | 1.39 nM |  |  |  |
| CN1CC[C@]23c4c5ccc(O)c4O[C@H]2C(=O)C2(Cc4ccccc4C2)C[C@@]3(O)[C@H]1C5 [SPIROINDANYLOXYMORPHONE] | 4.1 nM | 46.6 nM | 292 nM | 488 nM | 55 nM | 154 nM | 3.9 nM | 88.4 nM |
